Compounds with a hit are over-represented: about 2.8% of the library has one in this group of screens.
NR3A LBD binder: binders of NR3A ligand-binding domain, primary screen, biophysical, differential scanning fluorimetry, uHTS; Glutamate receptor ionotropic, NMDA 3A (GRIN3A) ligand-binding domain; NR3A LBD differential scanning fluorimetry, Tm shift; 0% = protein alone, 100% = glycine-bound protein; Tm shift relative to glycine control, % at 25 µM; 340,000 compounds, 2.5% hits; AID 1259313, 2017;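 active means melting temperature shift of at least 10% of the positive control shift, at one fixed dose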
JMJD2C inh: inhibitors of GASC-1 histone demethylase, primary screen, biochemical, fluorescence, DELFIA europium; inhibition, % at 2.35 µM; AID 2099, 2009; 330,000 compounds, 0.069% hits; GST-JMJD2C(1-420) H3K9me3 demethylation;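 active means more than half of a compound's replicate wells show inhibition beyond 50%, single wells judged on their own value; inconclusive means some, but no more than half, of replicates pass 50% inhibition; inactive means no replicate passes 50% inhibition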;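 further: signal counts dimethyl H3K9 product captured on neutravidin plate; 0% = median of DMSO wells and 100% = 0.3 times that DMSO median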
T cell modulator: modulators of CD8 T cell-vesicle binding, primary screen, mouse 2C CD8+ T cells, flow cytometry; 2C CD8+ T cell-vesicle binding; hits give low values; response (vesicle binding), % at 7 µM; 330,000 compounds, 0.068% hits;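 active means response, share of CD8 T cells binding vesicles, and their 90th percentile fluorescence all below set limits, cut at about 80% in these data, passing the limit was not always enough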;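 further: values below 100% mean blocked vesicle binding to the CD8+ T cells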
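Test system: purified 2C TCR transgenic mouse naive CD8+ T cells. Probe or stimulus: QL9-peptide-loaded Drosophila micro-vesicles bearing Ld, ICAM-1 and B7-1. Incubation: binding step 1.5 h, 37 °C, antibody labelling 20 min, ice. Measured by: flow cytometry of vesicle-bound cells.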
Rtt109 Vps75: inhibitors of C. albicans Rtt109/Vps75 HAT, primary screen, biochemical, ThioGlo CoA-SH fluorescence, plate reader; Histone acetyltransferase RTT109 (Candida albicans (strain SC5314 / ATCC MYA-2876)), …; purified Rtt109/Vps75, 4 h; inhibition, % at 34.9 µM; 330,000 compounds, 0.16% hits;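 active means inhibition of at least 50% in every replicate; inconclusive means best replicate reaches 50% inhibition but some replicates fall short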
Target sequence (Q5AAJ8 whole entry, looked up): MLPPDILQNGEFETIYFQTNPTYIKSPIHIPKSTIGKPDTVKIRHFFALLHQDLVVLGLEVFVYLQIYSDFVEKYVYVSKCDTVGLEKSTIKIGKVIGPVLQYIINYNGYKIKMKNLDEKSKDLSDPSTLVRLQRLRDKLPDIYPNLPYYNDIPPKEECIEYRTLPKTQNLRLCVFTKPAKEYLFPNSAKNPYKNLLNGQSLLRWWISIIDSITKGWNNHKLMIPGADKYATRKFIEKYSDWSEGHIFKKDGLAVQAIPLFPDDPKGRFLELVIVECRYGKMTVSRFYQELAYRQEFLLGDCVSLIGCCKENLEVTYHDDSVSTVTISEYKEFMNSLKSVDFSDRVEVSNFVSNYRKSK
Numbers without * were called inactive; i = inactive; ? = inconclusive; . = no result shown.

SMILES	NR3A LBD binder	JMJD2C inh	T cell modulator	Rtt109 Vps75
COc1ccc(Nc2nc(NCc3ccco3)nc(N/N=C/c3ccccc3F)n2)cc1	16*	3	253	35
CC1CCCCN1CCNC(=O)CCc1nnc2n(Cc3ccccc3)c(=O)c3ccccc3n12 (stereo not given)	-1	4	150	5
COc1ccc(-c2csc(NC(=O)CSc3ccc(Br)cc3)n2)c(OC)c1	12*	1	326	-5
O=C(Cn1cc(COc2ccc3ccc(=O)oc3c2)nn1)c1ccc(O)cc1	46*	.	.	6
c1ccc(N2CC3CCc4ccccc4C3=N2)cc1 (stereo not given)	6	4	343	7
O=c1c2cc(F)ccc2sn1-c1ccccc1	2	7	205	132*
CSc1nc(N)nc(SCC(=O)c2ccc(C)cc2)c1C#N	20*	14	346	-4
Cc1cc(NC(=O)/C=C/c2cccc(Cl)c2)n(-c2nc3ccccc3[nH]2)n1	11*	12	273	.
CC(C)(c1ccccc1)c1ccc(OCCn2cnc3ccccc3c2=O)cc1	21*	2	316	-1
O=C(COC(=O)C1CCN(c2ccc(C(F)(F)F)cn2)CC1)Nc1ccc(Cl)cn1	0	0	i	-2
O=C(Nc1ccc([N+](=O)[O-])cc1)NN1CCCCCC1	-1	.	.	-10
COc1cccc(N2CCN(C(=O)C3CCCN(c4ncnc5c4nc4n5CCCCC4)C3)CC2)c1 (stereo not given)	7	-2	184	21
O=[N+]([O-])c1cccc(-c2csc(Nc3ccccc3)n2)c1	30*	0	415	12
COc1ccc(/C=C2\C(=O)ON=C2c2ccccc2)cc1	19*	?	276	8
CC(C)CCn1cnc2c1c(=O)[nH]c(=O)n2Cc1ccccc1	-1	-1	215	14
O=C(COc1cccc(C(F)(F)F)c1)NCC(c1cccs1)N1CCOCC1 (stereo not given)	-1	-5	320	-3
O=C(Nc1ccc(-c2noc(-c3ccccc3F)n2)cc1)c1cccs1	29*	-9	228	1
Cc1cc(Cl)c(S(=O)(=O)N2CCCC2)cc1OCC(N)=O	-3	35	266	50*
Cc1ccc(S(=O)(=O)N2CCN(C(=O)COC(=O)/C=C/c3ccc([N+](=O)[O-])cc3)CC2)c(C)c1	0	8	202	-7
N#CCCn1cc(/C=C2\NC(=S)N(c3ccccc3)C2=O)c(-c2ccc(-c3ccccc3)cc2)n1	22*	-26	217	-2
O=C(Cn1cc(/C=N/NC(=O)c2cccc3ccccc23)c2ccccc21)Nc1ccc(F)cc1	9	-1	133	-23
O=C(Cc1cn(Cc2cccc(Cl)c2)c2ccccc12)N1CCCCCC1	17*	-5	286	-15
CCCc1cc(C(=O)OCC(=O)N2CCN(c3ccc(OC)cc3)CC2)sc1C	1	5	234	-3
O=C(Nc1cccc([N+](=O)[O-])c1)c1cc(S(=O)(=O)N2CCOCC2)cs1	22*	-8	239	5
O=C1/C(=C/c2ccccc2)Oc2cc(OC(=O)N3CCOCC3)ccc21	20*	4	147	3
SMILES	NR3A LBD binder	JMJD2C inh	T cell modulator	Rtt109 Vps75
O=C(NNC(=S)Nc1cccc(C(F)(F)F)c1)c1ccc(Cl)cc1Cl	20*	11	302	3
Nc1cc(N)nc(SCC(=O)c2ccc3c(c2)NC(=O)CO3)n1	153*	15	153	-2
COc1cc(C2CC(=O)c3c(O)cc(O)cc3O2)ccc1O (stereo not given)	0	8	148	-6
O=C(Nc1cccc2ccccc12)OCc1ccccc1	0	.	.	8
O=C(NCCc1ccncc1)Nc1ccccc1	0	7	458	-22
COc1ccc(C(=O)Nc2ccc(N3CCN(C(C)=O)CC3)cc2)cc1[N+](=O)[O-]	.	-2	312	.
Cc1ccc2nc3sc(C(=O)Nc4ccc(N5CCOCC5)cc4)c(N)c3cc2c1	.	19	.	.
S=c1[nH]nc(-c2ccccn2)n1/N=C/c1ccccc1	-1	1	411	-4
CCOc1ccc(NC(=O)c2c(NC(=O)CNCCN3CCOCC3)sc3c2CCC3)cc1	-2	-7	993	6
O=C(NNC(=O)c1cccnc1SCc1cccc([N+](=O)[O-])c1)c1ccccn1	18*	-12	156	.
Nc1nc(=S)[nH]c2c1C1(CCCCC1)Cc1ccccc1-2	13*	3	412	45
Cc1ccc(-c2nc(=O)[nH]c3ccccc23)cc1	-1	16	48	-2
COc1ccc(NC(=O)c2cc3ccccc3o2)cc1OC	26*	3	74	-6
CCOC(=O)/C(=N\Nc1ccccc1[N+](=O)[O-])c1csc(N)n1	-2	-1	738	2
NS(=O)(=O)c1ccc(NC(=S)Nc2ccc(OCc3ccccc3)cc2)cc1	12*	-1	160	0
CCOC(=O)c1sc(NC(=O)Nc2ccc(Cl)cc2)nc1C	28*	-23	621	1
Cc1nc2ccccc2cc1C(=O)N/N=C/c1cccs1	-2	-10	0.0*	14
NC(=O)[C@@H]1CC2(CC(c3cccc(NC(=O)COc4ccc(Cl)cc4)c3)=NO2)CN1C(=O)COc1ccc(Cl)cc1 (stereo not given in full)	23*	-11	211	-7
COc1ccc(NC(=O)CSc2n[nH]c(=O)n2C2CC2)cc1OC	-1	-2	303	0
CC1CCN(c2ccc(/C=C(\C#N)c3nn(-c4ccccc4)c(N)c3C#N)cc2[N+](=O)[O-])CC1	10*	-5	682	-6
COc1cc(/C=C2\SC(=N)N(c3ccc(F)cc3)C2=O)ccc1O	27*	-10	456	-1
Cc1ccc2nc(-c3ccc(NC(=O)c4ccco4)cc3)[nH]c2c1	31*	6	266	5
CCCc1cc(=O)n2[nH]c(C)c(-c3ccccc3)c2n1	1	12	155	-6
Cc1ccc(S(=O)(=O)N2CCN(CC(=O)N/N=C/c3ccc(C)o3)CC2)cc1	32*	-4	374	3
O=C(Nc1ccc(S(=O)(=O)N2CCOCC2)cc1)c1cccc(Br)c1	31*	0	331	-1
Cc1ccc(C(O)(C(=O)NNc2ccccn2)c2ccc(C)cc2)cc1	-1	40	215	5
